Measured values: ChEMBL document CHEMBL1147109, “Genetic elements carrying erm(B) in Streptococcus pyogenes and association with tet(M) tetracycline resistance gene” (2007)
≈ marks a conversion by molar mass, not a printed value.

Assays:
Streptococcus pyogenes [1] = assay: Antimicrobial activity against tetracyclin-resistant Streptococcus pyogenes C-105 transconjugated with erm(B) and tet(M) genes; format: functional
Summary of the method: (§1)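 Transconjugants came from membrane-filter mating of the donor strain into recipient S. pyogenes 12RF (rifampin- and fusidic acid-resistant), done at least three times, and were confirmed by PCR to carry erm(B) and tet(M). MICs were then determined by broth microdilution to CLSI recommendations, with S. pneumoniae ATCC 49619 as quality control.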

Streptococcus pyogenes [2] = assay: Antimicrobial activity against tetracycline-susceptible Streptococcus pyogenes cMLS isolate E expressing tet(M), tndX gene; format: functional
Summary of the method: (§2)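 Broth microdilution MICs per CLSI against clinical S. pyogenes isolates carrying erm(B); S. pneumoniae ATCC 49619 as quality control. For some isolates, tetracycline MICs were also read after induction: colonies from overnight brain heart infusion agar were grown on brain heart infusion agar with or without subinhibitory tetracycline (0.05 μg/ml), harvested within 20 h, then tested.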

Streptococcus pyogenes [3] = assay: Antimicrobial activity against tetracycline-susceptible Streptococcus pyogenes iMLS-A isolate expressing erm(B); format: functional; summary of the method: as §2
Streptococcus pyogenes [4] = assay: Antimicrobial activity against tetracycline-susceptible Streptococcus pyogenes cMLS isolate expressing erm(B); format: functional; summary of the method: as §2
Streptococcus pyogenes [5] = assay: Antimicrobial activity against Streptococcus pyogenes cMLS isolate B expressing tet(M), int, Xis gene; format: functional
Summary of the method: (§3)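 Broth microdilution MICs run to CLSI recommendations on clinical erm(B)-carrying S. pyogenes isolates, with S. pneumoniae ATCC 49619 as quality control. In some isolates, tetracycline MICs were also measured on cells grown for no longer than 20 h on brain heart infusion agar, with or without subinhibitory tetracycline (0.05 μg/ml).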

Streptococcus pyogenes [6] = assay: Antimicrobial activity against tetracyclin-resistant Streptococcus pyogenes cMLS isolate expressing erm(B); format: functional; summary of the method: as §3
Streptococcus pyogenes [7] = assay: Antimicrobial activity against tetracycline-susceptible Streptococcus pyogenes cMLS isolate G expressing tnpA, tnpR gene; format: functional; summary of the method: as §2
Streptococcus pyogenes [8] = assay: Antimicrobial activity against erythromycin-resistant Streptococcus pyogenes C-105 transconjugated with erm(B) and tet(M) genes; format: functional; summary of the method: as §1
Streptococcus pyogenes [9] = assay: Antimicrobial activity against erythromycin-resistant Streptococcus pyogenes E-115 transconjugated with erm(B) and tet(M) genes; format: functional; summary of the method: as §1
Streptococcus pyogenes [10] = assay: Antimicrobial activity against tetracycline-susceptible Streptococcus pyogenes cMLS isolate D expressing tet(M), Xis, tnpA, tnpR gene; format: functional; summary of the method: as §2
Streptococcus pyogenes [11] = assay: Antimicrobial activity against erythromycin-resistant Streptococcus pyogenes A-3 transconjugated with erm(B) and tet(M) genes; format: functional; summary of the method: as §1
Streptococcus pyogenes [12] = assay: Antimicrobial activity against tetracycline-resistant Streptococcus pyogenes cMLS isolate C expressing tet(M), Xis, tnpA, tnpR gene
Streptococcus pyogenes [13] = assay: Antimicrobial activity against erythromycin-resistant Streptococcus pyogenes B-83 transconjugated with erm(B) and tet(M) genes; format: functional; summary of the method: as §1
Streptococcus pyogenes [14] = assay: Antimicrobial activity against erythromycin-resistant Streptococcus pyogenes D-112 transconjugated with erm(B) and tet(M) genes; format: functional; summary of the method: as §1
Streptococcus pyogenes [15] = assay: Antimicrobial activity against Streptococcus pyogenes iMLS-A isolate A expressing tet(M), tndX gene; format: functional; summary of the method: as §2
Streptococcus pyogenes [16] = assay: Antimicrobial activity against tetracycline-susceptible Streptococcus pyogenes cMLS isolate F; format: functional; summary of the method: as §2

Row | Compound | MIC (Streptococcus pyogenes [1]) [µg/mL] | MIC (Streptococcus pyogenes [2]) [µg/mL] | MIC (Streptococcus pyogenes [3]) [µg/mL] | MIC (Streptococcus pyogenes [4]) [µg/mL] | MIC (Streptococcus pyogenes [5]) [µg/mL] | MIC (Streptococcus pyogenes [6]) [µg/mL] | MIC (Streptococcus pyogenes [7]) [µg/mL] | MIC (Streptococcus pyogenes [8]) [µg/mL] | MIC (Streptococcus pyogenes [9]) [µg/mL] | MIC (Streptococcus pyogenes [10]) [µg/mL] | MIC (Streptococcus pyogenes [11]) [µg/mL] | MIC (Streptococcus pyogenes [12]) [µg/mL] | MIC (Streptococcus pyogenes [13]) [µg/mL] | MIC (Streptococcus pyogenes [14]) [µg/mL] | MIC (Streptococcus pyogenes [15]) [µg/mL] | MIC (Streptococcus pyogenes [16]) [µg/mL]
1 | CN(C)[C@@H]1C(O)=C(C(N)=O)C(=O)[C@@]2(O)C(O)=C3C(=O)c4c(O)cccc4[C@@](C)(O)[C@H]3C[C@@H]12 [TETRACYCLINE] | 32 (≈ 72 µM) | 0.125 (≈ 0.281 µM) | ≤ 0.125 | ≤ 0.125 | 32 (≈ 72 µM) | 32 (≈ 72 µM) | 0.125 (≈ 0.281 µM) | 32 (≈ 72 µM) | 0.25 (≈ 0.563 µM) | 0.125 (≈ 0.281 µM) | 0.25 (≈ 0.563 µM) | 32 (≈ 72 µM) | 32 (≈ 72 µM) | 0.25 (≈ 0.563 µM) | 0.125 (≈ 0.281 µM) | 0.125 (≈ 0.281 µM)
2 | CC[C@H]1OC(=O)[C@H](C)[C@@H](O[C@H]2C[C@@](C)(OC)[C@@H](O)[C@H](C)O2)[C@H](C)[C@@H](O[C@@H]2O[C@H](C)C[C@H](N(C)C)[C@H]2O)[C@](C)(O)C[C@@H](C)C(=O)[C@H](C)[C@@H](O)[C@]1(C)O [ERYTHROMYCIN] | > 128 |  |  |  |  |  |  | > 128 | > 128 |  | > 128 |  | > 128 | > 128 |  | 
